Source: PubChem
KCC2 mod = KCC2 (human) Cl- transport modulation; Q9H2X9; KCC2 cells, thallium flux FluoZin-2 fluorescence; B-score of Tl+ flux slope (higher = more flux/activation; lower = inhibition) at 10 µM; actives 2.2% (n = 190,000);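 active = thallium flux slope and its plate-corrected score both differing from the plate sample mean at a set confidence after two filtering rounds, in either direction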;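 also: slope of fluorescence scaled to starting intensity during 10 to 20 s after thallium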
Target sequence (Q9H2X9 whole entry, looked up): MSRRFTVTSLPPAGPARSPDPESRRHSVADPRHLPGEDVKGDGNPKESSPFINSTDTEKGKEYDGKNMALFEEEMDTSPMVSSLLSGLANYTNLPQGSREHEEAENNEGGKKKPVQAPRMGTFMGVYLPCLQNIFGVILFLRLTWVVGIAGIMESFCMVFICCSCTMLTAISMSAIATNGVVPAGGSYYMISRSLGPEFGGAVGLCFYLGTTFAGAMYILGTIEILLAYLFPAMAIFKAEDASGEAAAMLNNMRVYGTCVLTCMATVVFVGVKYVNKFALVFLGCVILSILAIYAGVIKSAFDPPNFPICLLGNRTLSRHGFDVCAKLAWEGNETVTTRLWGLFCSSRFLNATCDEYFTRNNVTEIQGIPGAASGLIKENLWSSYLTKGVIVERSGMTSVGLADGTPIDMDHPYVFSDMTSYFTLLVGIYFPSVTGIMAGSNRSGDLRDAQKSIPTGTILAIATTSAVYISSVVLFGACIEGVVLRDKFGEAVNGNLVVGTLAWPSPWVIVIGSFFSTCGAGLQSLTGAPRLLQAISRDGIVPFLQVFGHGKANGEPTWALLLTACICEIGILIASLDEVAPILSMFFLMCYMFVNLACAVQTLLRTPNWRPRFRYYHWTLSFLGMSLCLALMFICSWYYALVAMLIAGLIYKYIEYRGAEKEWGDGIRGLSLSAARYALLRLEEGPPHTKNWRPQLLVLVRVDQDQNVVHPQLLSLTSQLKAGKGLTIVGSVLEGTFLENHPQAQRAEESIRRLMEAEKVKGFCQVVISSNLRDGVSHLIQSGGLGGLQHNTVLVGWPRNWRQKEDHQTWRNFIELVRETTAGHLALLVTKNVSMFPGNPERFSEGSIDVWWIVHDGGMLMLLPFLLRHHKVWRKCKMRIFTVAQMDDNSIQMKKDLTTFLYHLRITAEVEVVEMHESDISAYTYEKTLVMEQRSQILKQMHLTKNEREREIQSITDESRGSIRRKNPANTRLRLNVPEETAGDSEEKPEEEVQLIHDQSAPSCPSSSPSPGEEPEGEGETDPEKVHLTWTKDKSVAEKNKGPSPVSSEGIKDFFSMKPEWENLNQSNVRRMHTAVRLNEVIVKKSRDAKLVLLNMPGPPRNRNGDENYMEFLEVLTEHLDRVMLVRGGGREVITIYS
WT yeast gro inh = growth inhibition of WT yeast, mitochondrial fusion screen. inhibition, % at 10 µM. actives 2.1% (n = 190,000). mitochondrial fusion phenotypic screen, WT strain. AID 1362; in the data active = inhibition above about 58%; tested in S. cerevisiae
bCat nuc transl = modulators of beta-catenin nuclear translocation; nuclear translocation activity, % at 5 µM; actives 0.3% (n = 190,000); HeLa beta-catenin nuclear translocation, immunofluorescence imaging;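 active = nuclear translocation activity above 50% at 5 µM, with a well cell count of 50 or more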;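 also: per-cell ratio of nuclear to cytoplasmic median beta-catenin stain intensity; plate controls were DMSO negative control for no effect and GSK-3 inhibitor IX positive control for full effect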
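Technique: fluorescence imaging of beta-catenin antibody stain plus DAPI / Material: human HeLa cell line / Incubation: compound treatment 24 h, 37°C, 5% CO2 / Read-out basis: % activation of per-cell nuclear versus cytoplasmic median beta-catenin signal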
Pf gamet viab = kills late stage P. falciparum gametocytes; inhibition, % at 10.9 µM; actives 0.065% (n = 150,000); P. falciparum stage V gametocytes, ATP luminescence, 24 h; AID 743093;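 active = inhibition above the mean plus 3 SD of compounds within the control limits, set per campaign, cut at about 38% in these data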;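 also: 0% = DMSO wells and 100% = medium only without gametocytes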
MT stabilize HCS = microtubule stabilizers in HeLa cells | HeLa tubulin immunostaining HCS, 24 h; share of cells brighter than vehicle mean+2SD | % tubulin-high responders, % at 10 µM | actives 0.83% (n = 200,000) | AID 2205;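 active = plate Z-score above 3 for both tubulin-high and condensed-nucleus cell shares, with cell loss under 80%, at 10 µM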;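 also: anti alpha tubulin signal scored within the nucleus-defined area of each cell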
Starred values were filed as active, the others as inactive; i = inactive; · = no result shown. Sampled rows, rich in hits. Any-hit rate of the full collection: about 4%.

SMILES	KCC2 mod	WT yeast gro inh	bCat nuc transl	Pf gamet viab	MT stabilize HCS
COc1ccccc1-c1c(C)nn2c(N3CCCCCC3)cc(C)nc12	-1.25	61.0*	-1.5	·	4.7
O=C(CCCOc1ccc(Cl)cc1Cl)N1CCCc2ccccc21	-0.601	74.8*	·	·	2.5
CC(C)(C)n1nnnc1C(c1ccc(Cl)cc1)N(Cc1cccnc1)Cc1ccco1 (stereo unspecified)	-2.19	68.2*	-3.2	·	2.1
Nc1nc(SCC(=O)Nc2cc(C(F)(F)F)ccc2N2CCOCC2)n[nH]1	0.326	-5.9	4.4	14.1	2.5
O=C1c2ccccc2CC1(Cc1ccccc1)Cc1ccccc1	-0.149	73.0*	3.2	-13.3	3.5
C/C(=N\NC(=O)c1ccc(N/N=C(\C)c2ccncc2)cc1)c1ccncc1	-0.846	-11.5	-1.9	-3.9	2.5
COCCNC(=O)CSc1nc(N)c(NC(=O)c2ccccc2F)c(=O)[nH]1	0.284	1.2	-0.5	12.6	2.1
COc1cc(OC)nc(Oc2ccccc2C(=O)Oc2ccc(C)cc2)n1	-1.74	63.2	·	-12.0	3.0
Cc1ccc(NC(=O)c2ccccc2[N+](=O)[O-])nc1	0.0194	-2.3	-1.7	20.0	6.9
Cn1c(C(=O)N2CCN(c3cccc(C(F)(F)F)c3)CC2)cc2sccc21	1.63	71.5*	-3.5	·	2.7
CC(/C=N/n1c(-c2ccco2)n[nH]c1=S)=C\c1ccccc1	12.8*	73.4*	4.9	-13.2	2.7
COc1ccc(NC(=S)NCCSc2ccc(C)cc2)c(OC)c1	-0.571	·	·	·	2.3
COc1ccccc1N1CCN(C(=O)CSc2ncccc2-c2nc3ccccc3[nH]2)CC1	·	-5.4	·	·	1.3
N/C(=N/O)c1ccccc1N1CCC(Cc2ccccc2)CC1	-3.15	70.0*	1.7	·	4.8
Cc1cc(=O)oc2cc(OCC3CC(c4ccc(Cl)cc4)=NO3)ccc12 (stereo unspecified)	·	64.7*	-0.4	-1.8	3.8
COc1nc(-c2cccs2)cc(-c2ccc(C)cc2)c1C#N	-0.0171	-2.4	-2.1	12.5	41.7*
COC(=O)C[C@H]1c2cc(C(F)(F)F)ccc2S(=O)(=O)N1C1CCCC1	·	·	·	-10.1	·
CC(C)CNC(=S)Nc1ccc(Oc2ccccc2)cc1	-1.3	62.8*	4.8	-7.3	6.6
CCc1nc(N2CCN(Cc3ccc4c(c3)OCO4)CC2)c2oc3ccccc3c2n1	-0.125	-23.8	115.5*	4.4	48.2*
CCNC(=S)N1CCN(C(=O)C(Cc2ccccc2)NC(C)=O)CC1 (stereo unspecified)	-1.18	6.7	-4.3	-4.0	2.4
COC(=O)N/N=C1\CCCc2c(C)cc(C)cc21	0.714	-1.6	-1.8	-7.7	2.0
CSCC(=O)NC1CCCc2c1cnn2-c1ccc(C)c(C)c1 (stereo unspecified)	·	·	·	-17.0	·
CC1(C)Cc2nc3sc4c(=O)n(CC(=O)NCc5ccco5)cnc4c3cc2CO1	0.188	-5.4	0.6	2.7	31.7*
Cc1cc(C)cc(OCc2nc3ncc(Br)cc3[nH]2)c1	0.773	·	·	-8.3	34.4*
Cc1cccc(Cn2c(Cc3ccccc3)nc3ccccc32)c1	-2.63	72.0*	-0.6	22.7	2.7
SMILES	KCC2 mod	WT yeast gro inh	bCat nuc transl	Pf gamet viab	MT stabilize HCS
CCC1/C(=N\O)CC(c2ccco2)NC1c1ccco1 (stereo unspecified)	0.203	-2.9	·	·	1.7
COc1ccc(C(=O)Nc2cccnc2Cl)cc1OC	·	·	·	-10.2	·
O=Cc1ccnc(-c2ccc(OC(=O)c3ccco3)cc2)n1	-1.21	-14.3	-4.2	-14.0	2.7
Cn1nnc(C(O)CNCc2cccs2)n1 (stereo unspecified)	0.199	·	-4.6	15.3	1.3
CC(C)c1ccc(-n2cnn(-c3ncccc3[N+](=O)[O-])c2=O)cc1	0	-14.6	0.0	·	4.0
COc1ccc(CCNc2oc(COc3ccc(Br)cc3)nc2C#N)cc1OC	·	22.0	·	·	6.8
Clc1ccc(Nc2ncnc3ccc(Br)cc23)cc1	·	60.6*	16.8	·	1.2
CC(/C=N/n1c(-c2ccc(Cl)cc2)n[nH]c1=S)=C\c1ccco1	12.9*	71.9*	0.3	-7.7	4.0
Cc1ccc(NC(=O)C(C)N=C2NS(=O)(=O)c3ccccc32)cc1F (stereo unspecified)	-0.299	·	2.6	-21.9	·
CCOC(=O)C(CC)(CC)C(=O)/C=C/c1cccc(Br)c1	-1.09	·	·	·	4.7
CCOCCCNC(=O)c1cccc(OC2CCN(S(C)(=O)=O)CC2)c1	·	·	·	0.1	·
Cc1nc2ccc(C(=O)N3c4ccccc4CC3C)cc2s1 (stereo unspecified)	-2.64	-7.8	6.3	6.5	19.3*
Cc1nn(-c2ccccc2)c(C)c1/C=N/NC(=O)c1cc(-c2ccccc2)n[nH]1	·	8.3	80.3*	2.1	14.0*
Cn1c(-c2ccc(C(C)(C)C)cc2)n[nH]c1=S	3.93*	6.3	-0.9	·	6.3
CCOC(=O)c1c(-c2ccccc2)csc1NC(=O)CSc1nncs1	-0.914	59.1*	0.1	7.9	3.4
COc1ccc(-c2cn3c(C)c(C(=O)Nc4cc(NC(C)=O)ccc4OC)sc3n2)cc1	1.34	-2.2	2.6	·	34.2*
Cc1ccc(N2C(=O)c3cccc4c(N)ccc(c34)C2=O)c2cccnc12	i	·	66.8*	13.0	·
CCc1ccccc1NC(=O)CN(C1CCCCC1)S(C)(=O)=O	·	·	·	13.0	·
CCOC(=O)c1cc(-c2ccc(C)cc2)n(CCC(=O)N2CCN(c3ccccn3)CC2)c1C	0.232	29.9	·	10.0	1.5
O=C(/C=C/c1ccc(Br)cc1)N1CCN(c2cccc(C(F)(F)F)c2)CC1	0.249	42.1	-1.5	·	2.2
Cc1ccc(CNC(=O)C(Cc2ccccc2)NS(=O)(=O)c2ccc(Br)s2)cc1 (stereo unspecified)	-0.119	81.0*	-4.5	-2.7	3.5
COC(=O)c1cn(NC(=O)c2ccccc2[N+](=O)[O-])c(=O)c2ccccc12	-0.666	-8.9	2.2	9.7	1.9
Cc1cccc(-c2n[nH]c(=S)n2C)c1	0.187	25.8	3.9	10.0	1.6
CCC1C/C(=C\c2cccnc2)C(=O)/C(=C/c2cccnc2)C1 (stereo unspecified)	-0.299	63.5*	-1.1	·	45.5*
O=C(Oc1cccc(Nc2ncnc3ccccc23)c1)c1ccccc1Cl	·	58.9*	-2.1	·	3.3
SMILES	KCC2 mod	WT yeast gro inh	bCat nuc transl	Pf gamet viab	MT stabilize HCS
CCOC(=O)c1ccc(NC(=O)Nc2ccc(Cl)cn2)cc1	0.681	-16.9	-2.1	-17.0	2.8
CCC1(C)Cc2c(sc3nnn(Cc4ccccc4Cl)c(=O)c23)CO1 (stereo unspecified)	·	16.1	1.4	5.4	1.1
CCc1c(C)nc(SCC(=O)c2cccs2)c(C#N)c1C	-1.14	86.3*	·	·	0.9
CCOc1ccc(NC(=S)NNC(=S)Nc2cccc(C(F)(F)F)c2)cc1	-1.94	·	-2.5	10.4	·
Cc1ccc(S(=O)(=O)Oc2ccc3ccc(O)cc3c2)cc1	·	·	·	20.2	·
Cc1ccc(C)c(N2CCN(C(=O)C3CCN(S(=O)(=O)c4c(C)noc4C)CC3)CC2)c1	2.39	·	-0.7	1.4	·
CC1=C/C(=N\Nc2ccccc2[N+](=O)[O-])CC(C)(C)C1	0	63.9*	·	-12.6	2.4
Cc1ccc(C(=O)NCC(=O)OCC(=O)c2ccc3c(c2)NC(=O)CO3)cc1C	0.62	-1.7	-0.6	·	3.2
